# Data as given in publication PMC5777231 (Nature, 2017).
# Legend:
# S1PR3 = S1PR3 (Homo sapiens, UniProt Q99500); test: β-arrestin GPCR agonist screen, S1PR3; type: cell-based; conditions: 10 µM ligand
# How it was run: (§1)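 Cell-based β-arrestin recruitment screen, run by a contract lab, at 10 µM ligand in agonist and antagonist modes across 168 GPCRs with known ligands plus 72 orphan GPCRs. Test compounds were bacterial N-acyl amides, taking the most abundant analog of each family from heterologous E. coli expression. Synthetic N-acyl amides were screened the same way.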
# S1PR1 = S1PR1 (Homo sapiens, UniProt P21453); test: β-arrestin GPCR agonist screen, S1PR1; type: cell-based; conditions: 10 µM ligand
# How it was run: as §1
# [1] = biological target: T1, sphingosine-1-phosphate receptor 4 (S1PR4) (Homo sapiens, UniProt O95977); test: β-arrestin cell-based GPCR agonist assay; conditions: for activation of / interaction with S1PR4 (in words): GPCR screen
# T1 sequence (O95977 1-384): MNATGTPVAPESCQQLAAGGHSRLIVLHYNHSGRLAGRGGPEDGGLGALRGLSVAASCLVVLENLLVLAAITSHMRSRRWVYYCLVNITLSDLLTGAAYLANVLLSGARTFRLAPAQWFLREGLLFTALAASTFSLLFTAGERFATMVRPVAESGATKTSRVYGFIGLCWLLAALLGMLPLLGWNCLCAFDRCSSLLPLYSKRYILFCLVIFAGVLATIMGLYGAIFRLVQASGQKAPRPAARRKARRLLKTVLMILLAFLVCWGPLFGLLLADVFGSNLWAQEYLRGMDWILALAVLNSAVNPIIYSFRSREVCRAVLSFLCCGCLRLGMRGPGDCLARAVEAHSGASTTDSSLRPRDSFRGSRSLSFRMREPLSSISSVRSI
# S1PR2 = S1PR2 (Homo sapiens, UniProt O95136); test: β-arrestin GPCR agonist screen, S1PR2; type: cell-based; conditions: 10 µM ligand
# How it was run: as §1
# GLUTag cells = test: GLP-1 release from GLUTag cells; type: cell-based, murine; conditions: equimolar concentrations, 2 hours
# How it was run: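 Murine enteroendocrine GLUTag cells were grown in low-glucose GlutaMAX DMEM with 10% FBS and 1% Pen/Strep, then plated at 50,000 cells/well overnight. Cells were washed twice and preincubated 30 min in Krebs buffer with DPP4 inhibitor. Compounds from 10 mM DMSO stocks were added at 1 µM and 100 µM for 2 h, with DMSO as control. Clarified supernatant was assayed by active GLP-1 immunoassay. Two independent experiments gave 4–6 wells per condition, analysed by ANOVA.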
# GPR119 = biological target: T2, GPR119 (Homo sapiens, UniProt Q8TDV5); test: cAMP secondary assay in ACTOne HEK293 cells transfected with GPR119; type: cell-based; conditions: HEK293 cells stably transfected with GPR119 vs not transfected; GPR119 dependent
# T2 sequence (Q8TDV5 1-335): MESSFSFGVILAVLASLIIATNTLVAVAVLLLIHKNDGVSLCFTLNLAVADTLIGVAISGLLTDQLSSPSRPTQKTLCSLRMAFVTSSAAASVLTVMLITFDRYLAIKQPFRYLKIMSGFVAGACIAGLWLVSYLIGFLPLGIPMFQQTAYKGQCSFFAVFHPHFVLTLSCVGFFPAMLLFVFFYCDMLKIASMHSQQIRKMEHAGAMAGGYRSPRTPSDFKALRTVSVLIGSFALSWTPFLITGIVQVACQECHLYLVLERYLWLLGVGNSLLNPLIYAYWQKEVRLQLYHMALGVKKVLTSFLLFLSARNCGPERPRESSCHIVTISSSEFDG
# How it was run: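 Orthogonal cAMP read-out used live ACTOne HEK293 cells, which carry a cAMP-sensitive ion channel, read with a membrane potential dye kit. GPR119-transfected cells were compared with parental untransfected cells. Each was exposed to equimolar ligand concentrations, with the endogenous ligand and an ADORA2B agonist as parental-line cAMP control. Relative fluorescence intensity was taken against background. Points were in quadruplicate, SD shown, and EC50 was derived.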
# [2] = mice, intravenous delivery; cited from earlier work
# G2A (GPR132) = biological target: T3, G2A (GPR132) (Homo sapiens, UniProt Q9UNW8); test: β-arrestin cell-based orphan GPCR agonist assay
# T3 sequence (Q9UNW8 1-380): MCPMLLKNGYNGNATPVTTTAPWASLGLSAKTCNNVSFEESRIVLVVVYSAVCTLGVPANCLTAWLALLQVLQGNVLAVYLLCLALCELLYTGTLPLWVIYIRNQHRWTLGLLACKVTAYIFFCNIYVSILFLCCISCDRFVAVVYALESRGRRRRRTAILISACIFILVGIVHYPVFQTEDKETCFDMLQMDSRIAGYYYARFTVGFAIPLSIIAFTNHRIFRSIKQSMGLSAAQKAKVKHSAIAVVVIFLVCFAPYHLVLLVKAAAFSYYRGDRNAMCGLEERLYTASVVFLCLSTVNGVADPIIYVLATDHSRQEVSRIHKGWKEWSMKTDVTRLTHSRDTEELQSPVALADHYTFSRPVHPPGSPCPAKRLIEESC
# How it was run: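 Orphan GPCR panel, DiscoveRx β-arrestin recruitment format, agonist mode. Test compound was screened at 10 µM in singlicate. Follow-up dose-response curves were run in duplicate per dose, and EC50 was derived from them.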
# Chain of S1PR2 (O95136 whole entry): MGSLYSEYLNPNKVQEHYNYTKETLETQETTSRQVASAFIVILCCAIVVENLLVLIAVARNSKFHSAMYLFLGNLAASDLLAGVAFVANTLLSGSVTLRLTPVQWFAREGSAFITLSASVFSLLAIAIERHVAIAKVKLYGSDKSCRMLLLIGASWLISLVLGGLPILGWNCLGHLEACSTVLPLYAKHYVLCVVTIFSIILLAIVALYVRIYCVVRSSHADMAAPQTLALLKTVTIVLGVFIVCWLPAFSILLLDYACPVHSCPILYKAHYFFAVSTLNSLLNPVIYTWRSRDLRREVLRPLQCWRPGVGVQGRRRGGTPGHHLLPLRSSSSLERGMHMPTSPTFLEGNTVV
# Chain of S1PR3 (Q99500 whole entry): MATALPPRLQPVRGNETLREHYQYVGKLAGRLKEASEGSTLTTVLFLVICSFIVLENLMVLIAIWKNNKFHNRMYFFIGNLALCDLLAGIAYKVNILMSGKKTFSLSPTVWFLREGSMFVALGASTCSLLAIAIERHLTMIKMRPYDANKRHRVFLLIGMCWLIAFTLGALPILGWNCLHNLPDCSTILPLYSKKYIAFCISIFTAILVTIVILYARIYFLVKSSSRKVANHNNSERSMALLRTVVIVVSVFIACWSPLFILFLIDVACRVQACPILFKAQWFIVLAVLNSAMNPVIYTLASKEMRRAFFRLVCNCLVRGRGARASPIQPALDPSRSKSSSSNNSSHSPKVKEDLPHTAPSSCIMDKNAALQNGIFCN
# Chain of S1PR1 (P21453 whole entry): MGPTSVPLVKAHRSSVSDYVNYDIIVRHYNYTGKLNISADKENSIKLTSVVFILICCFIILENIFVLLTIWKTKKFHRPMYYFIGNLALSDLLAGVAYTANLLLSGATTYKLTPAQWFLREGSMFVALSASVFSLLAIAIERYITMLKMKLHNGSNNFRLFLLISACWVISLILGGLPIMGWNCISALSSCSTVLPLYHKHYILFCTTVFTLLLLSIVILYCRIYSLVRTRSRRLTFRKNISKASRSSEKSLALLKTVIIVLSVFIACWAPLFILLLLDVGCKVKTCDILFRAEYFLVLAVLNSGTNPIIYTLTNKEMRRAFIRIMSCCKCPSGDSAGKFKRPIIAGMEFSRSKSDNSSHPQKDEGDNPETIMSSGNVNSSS
smiles,measurement,setting,value
"CCCCCCCCCCCCC/C=C/[C@@H](O)[C@@H](N)COP(=O)(O)O [S1P, sphingosine-1-phosphate]",activation of S1PR3,S1PR3,activates
same,activation of S1PR1,S1PR1,activates
same,activation of / interaction with S1PR4 (in words),[1],activates
same,activation of S1PR2,S1PR2,activates
"CCCCCCCC/C=C\CCCCCCCC(=O)OC(CO)CO [2-OG, 2-oleoyl glycerol]",GLP-1 secretion,GLUTag cells,to the same magnitude
"CCCCCCCC/C=C\CCCCCCCC(=O)NCCO [OEA, oleoylethanolamide]",GLP-1 secretion,GLUTag cells,to the same magnitude
same,cellular cAMP concentration (in words),GPR119,increased
same,blood glucose in OGTT,[2],fails to lower blood glucose
CCCCCCCCCCCCCC(O)CC(=O)N[C@@H](CCCCN)C(=O)O (stereo partly shown) [N-3-hydroxypalmitoyl lysine],activation of / interaction with S1PR4 (in words),[1],interact
CCCCCCCCCCCCCC(O)CC(=O)N[C@@H](CCCN)C(=O)O (stereo partly shown) [N-3-hydroxypalmitoyl ornithine],activation of S1PR3,S1PR3,did not activate
same,activation of S1PR1,S1PR1,did not activate
same,EC50,[1],32 µM
same,activation of / interaction with S1PR4 (in words),[1],interact
same,activation of S1PR2,S1PR2,did not activate
CCCCCCCCCCCCCCCC(=O)N[C@@H](C)C(=O)O [N-palmitoyl alanine],activation of G2A (in words),G2A (GPR132),activate
CCCCCCCCCCCCCC(O)CC(=O)NCC(=O)O (stereo not shown) [N-3-hydroxypalmitoyl glycine],activation of G2A (in words),G2A (GPR132),activate
